Results reported in ChEMBL document CHEMBL1156066 (J Med Chem, 2009).
≈ marks a conversion by molar mass, not a printed value.

Key:
[1] = Solubility at pH 4 to 8; type: physicochemical; conditions: buffer
[2] = Lipophilicity, log D at pH 6.5; type: physicochemical; conditions: buffer
Summary of the method: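 Log D was measured by the octanol/water shake-flask method using phosphate buffered solution, pH 6.5.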

[3] = Cytotoxicity against human MT2 cells after 3 days by XTT assay; type: cell-based
Summary of the method: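 Uninfected MT-2 cells were exposed to 10-step 3-fold serial compound dilutions (30 mM DMSO stocks), run in parallel with the antiviral assay. Cell health was read by XTT after 3 days. CC50 was fitted with the same one-site equation as EC50.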

[4] = test system: Human immunodeficiency virus 1; assay: Antiviral activity against HIV1 clinical isolates; type: functional, organism-based
[5] = Terminal half life in rat at 5 mg/kg, iv; type: ADME, organism-based; set-up: dose 5 mg/kg, route intravenous; conditions: in vivo, read-out: beta t1/2 (converted)
[6] = Cytotoxicity against human larynx cancer cells; type: cell-based, Cancer cell lines
Hepatocyte [7] = assay: Cytotoxicity against human hepatocytes up to 200 uM in absence of CYP450 enzymes; type: ADME, cell-based
Summary of the method: (§1)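 Hepatocytes in vitro were exposed to concentrations up to 200 μM, with or without expression of each of the four major CYP 450 enzymes.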

[8] = Ratio of plasma concentration in rat at 5 mg/kg, po to EC50 for HIV1 clinical isolates; type: ADME, organism-based; set-up: dose 5 mg/kg, route oral; conditions: in vivo
[9] = Ratio of plasma concentration in dog at 5 mg/kg, po to EC50 for HIV1 clinical isolates; type: ADME, organism-based; set-up: dose 5 mg/kg, route oral; conditions: in vivo
Cytochrome P450 2C19 = Cytochrome P450 2C19 (Homo sapiens, UniProt P33261); assay: Inhibition of recombinant CYP2C19; type: ADME
Sequence of Cytochrome P450 2C19 (P33261 whole entry): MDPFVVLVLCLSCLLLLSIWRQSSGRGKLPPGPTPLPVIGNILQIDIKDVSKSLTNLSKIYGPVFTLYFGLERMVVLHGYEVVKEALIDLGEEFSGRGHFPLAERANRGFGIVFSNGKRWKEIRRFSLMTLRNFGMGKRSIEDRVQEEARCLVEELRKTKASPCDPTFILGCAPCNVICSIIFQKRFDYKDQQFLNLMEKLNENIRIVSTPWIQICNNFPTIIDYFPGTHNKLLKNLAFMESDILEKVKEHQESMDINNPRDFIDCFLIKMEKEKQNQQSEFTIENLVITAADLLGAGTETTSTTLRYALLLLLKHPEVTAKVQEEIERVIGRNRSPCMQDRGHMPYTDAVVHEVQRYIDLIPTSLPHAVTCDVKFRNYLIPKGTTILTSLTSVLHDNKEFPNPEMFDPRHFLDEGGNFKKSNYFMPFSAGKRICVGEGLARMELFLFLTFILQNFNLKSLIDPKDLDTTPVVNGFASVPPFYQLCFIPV

Rattus norvegicus = assay: AUC in rat at 5 mg/kg, po; type: ADME, organism-based, Plasma; set-up: dose 5 mg/kg, route oral; conditions: in vivo
[10] = Inhibition of HIV1 LAI gp120/CD4 interaction in human HeLa67 cells assessed as inhibition of viral entry after 3 days by luciferase reporter gene assay; type: cell-based
Summary of the method: (§2)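 HeLa 67 cells (HeLa expressing CD4, CCR5 and CXCR4; DMEM, 10% heat-inactivated FBS, penicillin/streptomycin) were plated at 10^5 cells/well the day before infection. They were then infected with HIV LAI-Δenv-luc pseudotyped with JRFL or LAI envelope, in the presence of 10-step 3-fold DMSO serial dilutions (30 mM stocks), run in duplicate. After 3 days at 37 C, firefly luciferase was read. EC50 was from a one-site fit.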

[11] = Cytotoxicity against human PBMC; type: cell-based
Canis familiaris = assay: Cardiotoxicity in dog assessed as changes in ECG at 200 mg/kg; type: toxicity, organism-based, Canis lupus familiaris; set-up: dose 200 mg/kg; conditions: in vivo
Summary of the method: (§3)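 Dogs were dosed at 200 mpk, with ECG monitored for drug-related changes and plasma Cmax determined.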

[12] = Stability at pH 2 after 48 hrs; type: physicochemical; conditions: buffer, pH 2, 48 h
Summary of the method: (§4)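 The compound was held in solution at pH 2 or pH 7 for 48 h at 37 C and then checked for chemical change.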

[13] = Cytotoxicity against human hepatic cancer cells; type: cell-based, Cancer cell lines
Cytochrome P450 2C9 = Cytochrome P450 2C9 (Homo sapiens, UniProt P11712); assay: Inhibition of recombinant CYP2C9; type: ADME
Sequence of Cytochrome P450 2C9 (P11712 whole entry): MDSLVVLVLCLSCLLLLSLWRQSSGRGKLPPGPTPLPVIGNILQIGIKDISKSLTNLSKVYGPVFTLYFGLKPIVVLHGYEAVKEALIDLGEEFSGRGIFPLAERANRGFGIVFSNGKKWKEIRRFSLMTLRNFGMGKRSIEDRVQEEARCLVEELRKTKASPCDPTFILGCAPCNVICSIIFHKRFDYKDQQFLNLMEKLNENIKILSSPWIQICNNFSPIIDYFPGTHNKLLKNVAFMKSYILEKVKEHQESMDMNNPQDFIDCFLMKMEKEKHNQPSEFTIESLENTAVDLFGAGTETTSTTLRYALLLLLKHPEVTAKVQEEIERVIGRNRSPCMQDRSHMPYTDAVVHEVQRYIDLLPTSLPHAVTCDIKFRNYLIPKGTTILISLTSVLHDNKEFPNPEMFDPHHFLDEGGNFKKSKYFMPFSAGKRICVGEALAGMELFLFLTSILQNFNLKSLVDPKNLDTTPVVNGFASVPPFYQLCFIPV

[14] = Cytotoxicity against human cervical cancer cells; type: cell-based, Cancer cell lines
[15] = Cmax in dog at 200 mg/kg; type: ADME, organism-based, Canis lupus familiaris; set-up: dose 200 mg/kg; conditions: in vivo; summary of the method: as §3
[16] = Oral bioavailability in rat at 5 mg/kg administered as crystalline suspension; type: ADME, organism-based; conditions: in vivo
[17] = Aqueous solubility of crystalline form of compound in buffer solution of pH 6.5 at 25 degC; type: physicochemical
Summary of the method: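 Solubility of the crystalline solid was measured 24-72 h after adding it to phosphate buffered solution, pH 6.5, at room temperature.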

Cytochrome P450 1A2 = target: T1, Cytochrome P450 1A2 (Homo sapiens, UniProt P05177); assay: Inhibition of recombinant CYP1A2; type: ADME
T1 sequence (P05177 whole entry): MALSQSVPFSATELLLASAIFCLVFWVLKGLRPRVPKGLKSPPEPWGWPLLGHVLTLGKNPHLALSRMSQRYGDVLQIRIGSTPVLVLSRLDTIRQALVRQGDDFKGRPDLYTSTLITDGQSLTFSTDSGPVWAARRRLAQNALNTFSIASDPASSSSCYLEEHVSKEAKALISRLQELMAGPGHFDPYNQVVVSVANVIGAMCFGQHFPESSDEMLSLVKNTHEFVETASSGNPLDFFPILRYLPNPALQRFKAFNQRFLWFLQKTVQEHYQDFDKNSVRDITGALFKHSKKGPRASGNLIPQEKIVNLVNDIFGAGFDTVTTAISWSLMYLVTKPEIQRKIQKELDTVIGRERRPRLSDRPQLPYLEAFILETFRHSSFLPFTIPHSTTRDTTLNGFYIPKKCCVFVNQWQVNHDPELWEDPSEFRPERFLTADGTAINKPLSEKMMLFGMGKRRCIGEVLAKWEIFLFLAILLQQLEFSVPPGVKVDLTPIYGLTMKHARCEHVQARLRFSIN

[18] = Metabolic stability in human liver microsomes assessed as half life; type: ADME, Microsome
[19] = target: Voltage-gated inwardly rectifying potassium channel KCNH2 (Homo sapiens, UniProt Q12809); assay: Inhibition of human ERG by channel flux assay
Sequence of Voltage-gated inwardly rectifying potassium channel KCNH2 (Q12809 whole entry): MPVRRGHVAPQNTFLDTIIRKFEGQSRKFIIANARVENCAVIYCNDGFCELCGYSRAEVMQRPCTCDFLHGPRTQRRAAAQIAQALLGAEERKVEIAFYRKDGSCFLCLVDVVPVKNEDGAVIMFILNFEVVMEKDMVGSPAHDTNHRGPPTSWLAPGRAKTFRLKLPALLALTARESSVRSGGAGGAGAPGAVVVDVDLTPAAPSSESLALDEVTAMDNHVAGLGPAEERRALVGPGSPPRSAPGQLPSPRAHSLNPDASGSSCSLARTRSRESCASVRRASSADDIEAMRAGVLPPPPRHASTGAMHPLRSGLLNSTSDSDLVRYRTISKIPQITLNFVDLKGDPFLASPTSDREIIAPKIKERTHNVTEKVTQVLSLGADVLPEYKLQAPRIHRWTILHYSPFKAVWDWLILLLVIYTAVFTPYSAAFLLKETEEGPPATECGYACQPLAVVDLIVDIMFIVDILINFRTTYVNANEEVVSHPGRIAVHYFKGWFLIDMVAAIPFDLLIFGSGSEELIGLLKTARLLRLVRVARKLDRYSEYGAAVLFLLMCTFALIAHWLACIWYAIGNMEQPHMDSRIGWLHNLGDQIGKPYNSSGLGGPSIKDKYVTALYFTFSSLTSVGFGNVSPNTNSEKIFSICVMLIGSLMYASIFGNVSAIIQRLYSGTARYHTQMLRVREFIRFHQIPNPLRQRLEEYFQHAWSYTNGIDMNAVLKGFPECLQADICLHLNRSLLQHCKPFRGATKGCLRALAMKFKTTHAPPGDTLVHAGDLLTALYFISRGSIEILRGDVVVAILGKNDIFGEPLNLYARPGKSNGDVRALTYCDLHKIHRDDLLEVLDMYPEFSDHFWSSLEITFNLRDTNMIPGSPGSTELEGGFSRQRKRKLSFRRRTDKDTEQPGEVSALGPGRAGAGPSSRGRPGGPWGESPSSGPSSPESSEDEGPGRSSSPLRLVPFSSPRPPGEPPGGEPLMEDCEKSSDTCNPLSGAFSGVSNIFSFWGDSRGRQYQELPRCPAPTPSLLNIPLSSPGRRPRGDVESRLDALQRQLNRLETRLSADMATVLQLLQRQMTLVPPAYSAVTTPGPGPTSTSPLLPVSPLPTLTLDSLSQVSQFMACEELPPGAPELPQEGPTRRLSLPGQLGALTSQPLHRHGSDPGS

[20] = Aqueous solubility of crystalline form of compound in buffer solution of pH 10 at 25 degC; type: physicochemical
[21] = Cytotoxicity against human lung cancer cell; type: cell-based, Cancer cell lines; conditions: lung cancer cells
[22] = Oral bioavailability in monkey at 5 mg/kg; type: ADME, organism-based, Macaca mulatta; conditions: rhesus monkey, in vivo
[23] = Solubility at pH 1.5; type: physicochemical; conditions: buffer
[24] = Ratio of plasma concentration in monkey at 5 mg/kg, po to EC50 for HIV1 clinical isolates; type: ADME, organism-based; set-up: dose 5 mg/kg, route oral; conditions: in vivo
Cytochrome P450 3A4 [25] = target: T2, Cytochrome P450 3A4 (Homo sapiens, UniProt P08684); assay: Inhibition of recombinant CYP3A4 using 7-benzyloxyresorufin as substrate; type: ADME
T2 sequence (P08684 whole entry): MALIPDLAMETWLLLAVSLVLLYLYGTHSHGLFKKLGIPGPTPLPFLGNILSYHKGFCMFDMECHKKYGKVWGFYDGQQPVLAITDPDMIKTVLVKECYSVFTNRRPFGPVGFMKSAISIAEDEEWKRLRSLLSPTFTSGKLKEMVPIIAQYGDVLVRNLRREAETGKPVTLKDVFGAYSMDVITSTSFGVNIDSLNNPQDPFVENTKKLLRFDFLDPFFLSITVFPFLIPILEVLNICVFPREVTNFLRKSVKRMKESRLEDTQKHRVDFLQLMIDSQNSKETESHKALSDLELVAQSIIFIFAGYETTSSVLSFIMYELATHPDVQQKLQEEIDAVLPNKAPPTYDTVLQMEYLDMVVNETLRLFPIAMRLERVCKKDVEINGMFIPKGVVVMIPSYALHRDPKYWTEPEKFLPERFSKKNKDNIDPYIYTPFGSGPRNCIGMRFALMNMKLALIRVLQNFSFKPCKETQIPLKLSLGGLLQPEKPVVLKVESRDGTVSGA

Cytochrome P450 2D6 = Cytochrome P450 2D6 (Homo sapiens, UniProt P10635); assay: Inhibition of recombinant CYP2D6; type: ADME
Sequence of Cytochrome P450 2D6 (P10635 whole entry): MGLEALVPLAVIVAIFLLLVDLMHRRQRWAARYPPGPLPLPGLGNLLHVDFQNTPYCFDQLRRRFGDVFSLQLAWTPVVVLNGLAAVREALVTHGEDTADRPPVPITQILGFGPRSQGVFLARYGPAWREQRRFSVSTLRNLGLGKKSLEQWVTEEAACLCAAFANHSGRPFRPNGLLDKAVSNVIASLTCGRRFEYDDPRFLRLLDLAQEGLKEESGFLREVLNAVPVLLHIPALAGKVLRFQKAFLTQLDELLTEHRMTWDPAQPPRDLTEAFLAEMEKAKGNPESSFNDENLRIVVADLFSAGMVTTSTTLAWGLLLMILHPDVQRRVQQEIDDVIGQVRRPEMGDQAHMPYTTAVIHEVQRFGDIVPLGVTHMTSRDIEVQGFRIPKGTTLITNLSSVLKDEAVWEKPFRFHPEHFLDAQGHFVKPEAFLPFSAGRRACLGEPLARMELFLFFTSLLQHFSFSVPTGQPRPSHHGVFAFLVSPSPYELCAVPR

[26] = Stability at pH 7 after 48 hrs; type: physicochemical; conditions: buffer, pH 7, 48 h; summary of the method: as §4
Hepatocyte [27] = assay: Cytotoxicity against human hepatocytes up to 200 uM in presence of CYP450 enzymes; type: ADME, cell-based; summary of the method: as §1
[28] = Aqueous solubility of crystalline form of compound in buffer solution of pH 1.5 at 25 degC; type: physicochemical
[29] = Cytotoxicity against human T cell; type: cell-based; conditions: T cells
[30] = Cytotoxicity against HEK cells; type: cell-based, HEK293; conditions: human
[31] = Inhibition of HIV1 JRFL gp120/CD4 interaction in human HeLa67 cells assessed as inhibition of viral entry after 3 days by luciferase reporter gene assay; type: cell-based; summary of the method: as §2
[32] = Cytotoxicity against human neuronal tumor cells; type: cell-based
Cytochrome P450 3A4 [33] = target: T2, Cytochrome P450 3A4; assay: Inhibition of recombinant CYP3A4 using benzyloxy-4-(trifluoromethyl)coumarin as substrate; type: ADME
[34] = Permeability across human Caco-2 cell membrane at pH 6.5; type: ADME, cell-based; conditions: Caco-2, pH 6.5, read-out: permeability

With `COc1ncc(OC)c2c(C(=O)C(=O)N3CCN(C(=O)c4ccccc4)CC3)c[nH]c12` the solubility [1] was 40 µg/mL (≈ 94.7 µM), the logD [2] was 1.5 and the CC50 at 72 h [3] was > 300 µM. The EC50 [4] was 0.0365 µM, the half-life [5] was 144 min and the CC50 [6] was ≥ 120 µM. For the same compound, the Activity (Hepatocyte [7]) was “Non-toxic”, the Ratio [8] was 18 and the Ratio [9] was 18. The IC50 (Cytochrome P450 2C19) was > 40 µM, the AUC (Rattus norvegicus) was 6.3 µg/h/mL and the EC50 [10] was 0.00115 µM. The CC50 [11] was ≥ 120 µM, the Activity (Canis familiaris) was “Non-toxic” and the Stability [12] was “Stable”. For the same compound, the CC50 [13] was ≥ 120 µM, the IC50 (Cytochrome P450 2C9) was 30 µM and the CC50 [14] was ≥ 120 µM. The Cmax [15] was 33 µM, the bioavailability [16] was 55% and the solubility [17] was 40 µg/mL (≈ 94.7 µM). For the same compound, the IC50 (Cytochrome P450 1A2) was > 40 µM, the half-life [18] was > 100 min and the IC50 [19] was > 80 µM. For the same compound, the solubility [20] was 250 µg/mL (≈ 592 µM), the CC50 [21] was ≥ 120 µM and the bioavailability [22] was 60%. For the same compound, the solubility [23] was 900 µg/mL (≈ 2130 µM), the Ratio [24] was 18 and the IC50 (Cytochrome P450 3A4 [25]) was > 40 µM. The IC50 (Cytochrome P450 2D6) was > 40 µM, the Stability [26] was “Stable” and the Activity (Hepatocyte [27]) was “Non-toxic”. For the same compound, the solubility [28] was 900 µg/mL (≈ 2130 µM), the CC50 [29] was ≥ 120 µM and the CC50 [30] was ≥ 120 µM. The EC50 [31] was 0.00088 µM, the CC50 [32] was ≥ 120 µM and the IC50 (Cytochrome P450 3A4 [33]) was > 40 µM. For the same compound, the Papp [34] was 17.8 ×10⁻⁶ cm/s.
Work on `C[C@@H]1CN(C(=O)c2ccccc2)CCN1C(=O)C(=O)c1c[nH]c2ncccc12` yielded a logD [2] of 1.8, a CC50 at 72 h [3] of 280 µM and an IC50 (Cytochrome P450 2C19) of 10 µM. For the same compound, the IC50 (Cytochrome P450 2C9) was 7.9 µM, the solubility [17] was 936 µg/mL (≈ 2490 µM) and the IC50 (Cytochrome P450 1A2) was > 40 µM. The half-life [18] was 49.5 min, the IC50 [19] was > 80 µM and the IC50 (Cytochrome P450 3A4 [25]) was > 40 µM. For the same compound, the IC50 (Cytochrome P450 2D6) was 17 µM, the EC50 [31] was 0.0017 µM and the IC50 (Cytochrome P450 3A4 [33]) was > 40 µM. For the same compound, the Papp [34] was 16.8 ×10⁻⁶ cm/s.
Work on `C[C@@H]1CN(C(=O)c2ccccc2)CCN1C(=O)C(=O)c1c[nH]c2ccccc12` yielded a logD [2] of 1.9, a CC50 at 72 h [3] of 200 µM and an IC50 (Cytochrome P450 2C19) of 2.6 µM. For the same compound, the EC50 [10] was 0.0049 µM, the IC50 (Cytochrome P450 2C9) was 5.2 µM and the solubility [17] was 16 µg/mL (≈ 42.6 µM). The IC50 (Cytochrome P450 1A2) was > 40 µM, the half-life [18] was 16.9 min and the IC50 [19] was > 80 µM. The IC50 (Cytochrome P450 3A4 [25]) was > 40 µM, the IC50 (Cytochrome P450 2D6) was 4.8 µM and the EC50 [31] was 0.004 µM. The IC50 (Cytochrome P450 3A4 [33]) was > 40 µM and the Papp [34] was 16.9 ×10⁻⁶ cm/s.
With `C[C@@H]1CN(C(=O)c2ccccc2)CCN1C(=O)C(=O)c1c[nH]c2cnccc12` the logD [2] was 1.5, the CC50 at 72 h [3] was > 300 µM and the IC50 (Cytochrome P450 2C19) was 7.2 µM. For the same compound, the IC50 (Cytochrome P450 2C9) was 17 µM, the solubility [17] was 487 µg/mL (≈ 1290 µM) and the IC50 (Cytochrome P450 1A2) was > 40 µM. The half-life [18] was 38.5 min, the IC50 [19] was > 80 µM and the IC50 (Cytochrome P450 3A4 [25]) was > 40 µM. The IC50 (Cytochrome P450 2D6) was 38 µM, the EC50 [31] was 0.0216 µM and the IC50 (Cytochrome P450 3A4 [33]) was > 40 µM. For the same compound, the Papp [34] was < 1.5 ×10⁻⁶ cm/s.
